Assay [1] has as its system Mus musculus. The assay is described as follows: Antiinflammatory activity in ICR mouse assessed as inhibition of TPA-induced edema per ear applied topically 30 mins before TPA treatment. Format: functional. A digest of the protocol: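 Female SPF ICR mice. TPA (1.7 nmol, 1 µg) in 20 µL acetone was applied to the right ear only, 10 µL to each of the inner and outer surfaces. Sample or vehicle (CHCl3-MeOH 1:1, 20 µL) was applied topically about 30 min beforehand. Ear thickness was read with a pocket gauge before and 6 h after TPA. ID50 came from probit-graphic interpolation across four dose levels, five mice each.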

The test system of assay [2] is Mus musculus. The assay is described as follows: Inhibitory ratio of TPA-induced edema in presence of drug to TPA-induced edema in ICR mouse. Format: functional. A digest of the protocol:
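Topical sample at 1.0 mg/ear, or CHCl3-MeOH (1:1, 20 µL) vehicle control, given about 30 min before TPA (1.7 nmol in 20 µL acetone) on the right ear of female ICR mice. Ear thickness was gauged before and 6 h after TPA. InhR = [(Edema A − Edema B)/Edema A] × 100. Mean of five mice, Student's t-test.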

With `C[C@@H]1O[C@@H](O[C@H]2[C@H](O[C@H]3CC[C@]4(C)[C@H]5CC=C6[C@@H]7CC(C)(C)CC[C@]7(C(=O)O[C@@H]7OC[C@H](O)[C@H](O)[C@H]7O[C@@H]7O[C@@H](C)[C@H](O[C@@H]8O[C@H](CO)[C@@H](O)[C@H](O)[C@H]8O)[C@@H](O)[C@H]7O)CC[C@@]6(C)[C@]5(C)CC[C@H]4C3(C)C)O[C@H](CO)[C@@H](O[C@@H]3OC[C@@H](O)[C@H](O)[C@H]3O)[C@@H]2O)[C@H](O)[C@H](O)[C@H]1O` [HELIANTHOSIDE 1], the ID50 in assay [1] is given as 144 nmol. Further, in assay [2], the Ratio was 71%.
For `C[C@@H]1O[C@@H](O[C@@H]2[C@@H](O)[C@H](O[C@H]3CC[C@]4(C)[C@H]5CC=C6[C@@H]7CC(C)(C)CC[C@]7(C(=O)O[C@@H]7OC[C@H](O)[C@H](O)[C@H]7O[C@@H]7O[C@@H](C)[C@H](O[C@@H]8O[C@H](CO)[C@@H](O)[C@H](O)[C@H]8O)[C@@H](O)[C@H]7O)[C@H](O)C[C@@]6(C)[C@]5(C)CC[C@H]4C3(C)C)O[C@H](CO)[C@H]2O[C@@H]2OC[C@@H](O)[C@H](O)[C@H]2O)[C@H](O)[C@H](O)[C@H]1O` [HELIANTHOSIDE 2] the same measures were 135 nmol and 77%.
For the compound `C[C@@H]1O[C@@H](O[C@H]2[C@H](O[C@H]3CC[C@]4(C)[C@H]5CC=C6[C@@H]7CC(C)(C)CC[C@]7(C(=O)O[C@@H]7O[C@H](CO)[C@@H](O)[C@H](O)[C@H]7O[C@@H]7O[C@@H](C)[C@H](O[C@@H]8O[C@H](CO)[C@@H](O)[C@H](O)[C@H]8O)[C@@H](O)[C@H]7O)[C@H](O)C[C@@]6(C)[C@]5(C)CC[C@H]4C3(C)C)O[C@H](CO)[C@@H](O[C@@H]3OC[C@@H](O)[C@H](O)[C@H]3O)[C@@H]2O)[C@H](O)[C@H](O)[C@H]1O` [HELIANTHOSIDE 3], the ID50 in assay [1] was 156 nmol. In assay [2], the Ratio was determined as 73%.
On the same counts, the results for `C[C@@H]1O[C@@H](O[C@@H]2[C@@H](O)[C@H](O[C@H]3CC[C@@]4(C)[C@@H](CC[C@]5(C)[C@@H]4CC=C4[C@@H]6CC(C)(C)CC[C@]6(C(=O)O[C@@H]6OC[C@@H](O)[C@H](O)[C@H]6O[C@@H]6O[C@@H](C)[C@H](O[C@@H]7O[C@H](CO)[C@@H](O)[C@H](O)[C@H]7O)[C@@H](O)[C@H]6O)[C@H](O)C[C@]45C)[C@]3(C)CO)O[C@H](CO)[C@H]2O[C@@H]2OC[C@@H](O)[C@H](O)[C@H]2O)[C@H](O)[C@H](O)[C@H]1O` [HELIANTHOSIDE 4] are 262 nmol and 75%.
Take `C[C@@H]1O[C@@H](O[C@@H]2[C@@H](O)[C@H](O[C@H]3CC[C@]4(C)[C@H]5CC=C6[C@@H]7CC(C)(C)CC[C@]7(C(=O)O[C@@H]7O[C@H](CO)[C@@H](O)[C@H](O)[C@H]7O[C@@H]7O[C@@H](C)[C@H](O)[C@@H](O)[C@H]7O)[C@H](O)C[C@@]6(C)[C@]5(C)CC[C@H]4C3(C)C)O[C@H](CO)[C@H]2O[C@@H]2OC[C@@H](O)[C@H](O)[C@H]2O)[C@H](O)[C@H](O)[C@H]1O` [HELIANTHOSIDE 5]: the ID50 in assay [1] is recorded as 155 nmol. The Ratio in assay [2] is on record as 63%.
For `C[C@@H]1O[C@@H](O[C@H]2CC[C@]3(C)[C@H]4CC=C5[C@@H]6CC(C)(C)CC[C@]6(C(=O)OC6OC[C@@H](O)[C@@H](O)[C@@H]6O[C@@H]6O[C@@H](C)[C@H](O[C@@H]7O[C@H](CO)[C@@H](O)[C@H](O)[C@H]7O)[C@@H](O)[C@H]6O)[C@H](O)C[C@@]5(C)[C@]4(C)CC[C@H]3C2(C)C)[C@H](O)[C@H](O)[C@H]1OC1OC[C@@H](O)[C@H](O)[C@H]1O` (stereo partly specified) [HELIANTHOSIDE B] the same measures were 65 nmol and 80%.
As to `C[C@]12CCC(=O)C=C1CC[C@@H]1[C@@H]2[C@@H](O)C[C@@]2(C)[C@H]1CC[C@]2(O)C(=O)CO` [HYDROCORTISONE], in assay [1], the ID50 is listed as 83 nmol. In addition, the Ratio in assay [2] is 99%.
Consider `COc1ccc2c(c1)c(CC(=O)O)c(C)n2C(=O)c1ccc(Cl)cc1` [INDOMETHACIN], for which the ID50 in assay [1] is 838 nmol. Moreover, in assay [2], the Ratio was 96%.

These data come from ChEMBL document CHEMBL1139893, “Triterpene glycosides from the flower petals of sunflower (Helianthus annuus) and their anti-inflammatory activity” (2007).
